Test results reported in ChEMBL document CHEMBL4266037, “Discovery and Characterization of Cyclotides from Rinorea Species” (J Nat Prod, 2018).
Positions of bridges follow the written chain, without caps; N, C: chain ends. Residues, ends and D or L forms follow the SMILES beside them.

What was measured:
Erythrocyte = experiment: Hemolytic activity against human RBC after 1 hr; assay type: ADME, cell-based
Procedure, shortened: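 Human red blood cells exposed to test peptides at 0.003–10 μM, with melittin at 0.15–20 μM as the lysis positive control. IC50 given as mean ± SD of three biological replicates.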

HFF-1 [1] = experiment: Cytotoxicity against human HFF1 after 24 hrs by MTT assay; assay type: cell-based; settings: HFF-1, 24 h
Procedure, shortened: (§1)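 Cells seeded at 3 × 10^3 per well and grown 24 h at 37 °C in 5% CO2. Media: HUVEC in 10% FBS/EBM-2 with supplements; HFF-1 in 15% FBS/DMEM; HT-29 and MDA-MB-231 in 10% FBS/DMEM; MM96L in 10% FBS/RPMI with 2 mM L-glutamine and 1 mM pyruvate. Switched to serum-free medium, then paclitaxel 0.00075–10 μM for 24 or 48 h. MTT added 3 h, formazan taken up in DMSO, A600. Triplicate; IC50 from sigmoidal fit.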

HUVEC [2] = experiment: Cytotoxicity against HUVEC after 24 hrs by MTT assay; assay type: cell-based; settings: Homo sapiens; procedure, shortened: as §1
MDA-MB-231 [3] = experiment: Cytotoxicity against human MDA-MB-231 after 24 hrs by MTT assay; assay type: functional, cell-based; settings: MDA-MB-231, 24 h; procedure, shortened: as §1
MM96L [4] = experiment: Cytotoxicity against human MM96L after 24 hrs by MTT assay; assay type: functional, cell-based; procedure, shortened: as §1
MM96L [5] = experiment: Cytotoxicity against human MM96L after 48 hrs by MTT assay; assay type: functional, cell-based; procedure, shortened: as §1
MDA-MB-231 [6] = experiment: cells; settings: Homo sapiens, MDA-MB-231, 48 h
HT-29 [7] = experiment: Cytotoxicity against human HT-29 after 24 hrs by MTT assay; assay type: functional, cell-based; settings: HT-29, 24 h; procedure, shortened: as §1
HUVEC [8] = experiment: Cytotoxicity against HUVEC after 48 hrs by MTT assay; assay type: cell-based; settings: Homo sapiens; procedure, shortened: as §1
HFF-1 [9] = experiment: Cytotoxicity against human HFF1 after 48 hrs by MTT assay; assay type: cell-based; settings: HFF-1, 48 h; procedure, shortened: as §1
HT-29 [10] = experiment: Cytotoxicity against human HT-29 after 48 hrs by MTT assay; assay type: functional, cell-based; settings: HT-29, 48 h; procedure, shortened: as §1

SMILES | IC50 (Erythrocyte) [µM] | IC50 (HFF-1 [1]) [µM] | IC50 (HUVEC [2]) [µM] | IC50 (MDA-MB-231 [3]) [µM] | IC50 (MM96L [4]) [µM] | IC50 (MM96L [5]) [µM] | IC50 (MDA-MB-231 [6]) [µM] | IC50 (HT-29 [7]) [µM] | IC50 (HUVEC [8]) [µM] | IC50 (HFF-1 [9]) [µM] | IC50 (HT-29 [10]) [µM]
CC[C@H](C)[C@@H]1NC(=O)[C@@H]2CCCN2C(=O)[C@H](CC(C)C)NC(=O)CNC(=O)[C@H](CC(N)=O)NC(=O)[C@H](CCCCN)NC(=O)[C@H](Cc2ccc(O)cc2)NC(=O)[C@@H]2CSSC[C@@H]3NC(=O)[C@H](CCCCN)NC(=O)CNC(=O)[C@H](CC(C)C)NC(=O)[C@H](CC(C)C)NC(=O)[C@@H]4CSSC[C@H](NC(=O)[C@H](CO)NC(=O)[C@H](CSSC[C@H](NC1=O)C(=O)NCC(=O)N[C@@H](CCC(=O)O)C(=O)N[C@@H]([C@@H](C)O)C(=O)N4)NC(=O)CNC(=O)[C@@H]1CCCN1C(=O)[C@H]([C@@H](C)O)NC(=O)[C@H](Cc1ccc(O)cc1)NC3=O)C(=O)N[C@@H](CCCNC(=N)N)C(=O)N[C@@H](CCCNC(=N)N)C(=O)N1CCC[C@H]1C(=O)N[C@@H](C(C)C)C(=O)N2 (cyclo(CGETCLLGKCYTPGCSCRRPVCYKNGLPI); disulfide 1-15, 5-17, 10-22) | > 10 | 1.9 | 2.6 | 2.3 | 1.1 | – | – | – | – | – | –
CC(=O)O[C@H]1C(=O)[C@@]2(C)[C@H]([C@H](OC(=O)c3ccccc3)[C@]3(O)C[C@H](OC(=O)[C@H](O)[C@@H](NC(=O)c4ccccc4)c4ccccc4)C(C)=C1C3(C)C)[C@]1(OC(C)=O)CO[C@@H]1C[C@@H]2O [PACLITAXEL] | – | > 10 | > 10 | 0.2 | > 10 | > 10 | 0.001 | 0.07 | > 10 | > 10 | 0.01
CC[C@H](C)[C@@H]1NC(=O)[C@H](C)NC(=O)[C@H](CO)NC(=O)[C@H](CO)NC(=O)[C@H]([C@@H](C)CC)NC(=O)[C@@H]2CSSC[C@@H]3NC(=O)[C@H](C(C)C)NC(=O)[C@H](CCCCN)NC(=O)[C@H](CO)NC(=O)[C@H](CCCCN)NC(=O)[C@@H]4CSSC[C@H](NC(=O)[C@H](CO)NC(=O)[C@H](CCC(=O)O)NC(=O)CNC(=O)[C@H](CSSC[C@H](NC(=O)CNC1=O)C(=O)N[C@@H](CO)C(=O)N4)NC(=O)[C@@H]1CCCN1C(=O)[C@H]([C@@H](C)CC)NC(=O)CNC(=O)[C@H](CC(N)=O)NC(=O)[C@H](CCCNC(=N)N)NC(=O)[C@H](Cc1ccc(O)cc1)NC3=O)C(=O)N[C@@H](C(C)C)C(=O)N[C@@H](Cc1c[nH]c3ccccc13)C(=O)N[C@@H]([C@@H](C)CC)C(=O)N1CCC[C@H]1C(=O)N2 (cyclo(AIGCSCKSKVCYRNGIPCGESCVWIPCISS); disulfide 4-18, 6-22, 11-27) | 36 | 1.3 | 0.35 | 1.5 | 0.65 | – | – | 0.87 | – | – | –
CC[C@H](C)[C@H](NC(=O)CN)C(=O)NCC(=O)N[C@@H](C)C(=O)N[C@H](C(=O)N[C@@H](CC(C)C)C(=O)N[C@@H](CCCCN)C(=O)N[C@H](C(=O)N[C@@H](CC(C)C)C(=O)N[C@H](C(=O)N[C@H](C(=O)NCC(=O)N[C@@H](CC(C)C)C(=O)N1CCC[C@H]1C(=O)N[C@@H](C)C(=O)N[C@@H](CC(C)C)C(=O)N[C@H](C(=O)N[C@@H](CO)C(=O)N[C@@H](Cc1c[nH]c2ccccc12)C(=O)N[C@H](C(=O)N[C@@H](CCCCN)C(=O)N[C@@H](CCCNC(=N)N)C(=O)N[C@@H](CCCCN)C(=O)N[C@@H](CCCNC(=N)N)C(=O)N[C@@H](CCC(N)=O)C(=O)N[C@@H](CCC(N)=O)C(N)=O)[C@@H](C)CC)[C@@H](C)CC)[C@@H](C)O)[C@@H](C)O)C(C)C)C(C)C [MELITTIN] | 0.96 | – | – | – | – | – | – | – | – | – | –
CC[C@H](C)[C@@H]1NC(=O)[C@@H]2CCCN2C(=O)[C@H](CCCCN)NC(=O)CNC(=O)[C@H](CC(N)=O)NC(=O)[C@H](CCCCN)NC(=O)[C@H](Cc2ccc(O)cc2)NC(=O)[C@H](CS)NC(=O)[C@H](CC(C)C)NC(=O)[C@H](C(C)C)NC(=O)[C@H](CCCNC(=N)N)NC(=O)[C@H](CCCCN)NC(=O)CNC(=O)[C@@H]2CSSC[C@@H]3NC(=O)[C@H]([C@@H](C)O)NC(=O)[C@H](CCC(=O)O)NC(=O)CNC(=O)[C@H](CSSC[C@H](NC(=O)CNC(=O)[C@@H]4CCCN4C(=O)[C@H]([C@@H](C)O)NC(=O)[C@H](Cc4ccc(O)cc4)NC(=O)[C@H](CS)NC(=O)[C@H](CCCCN)NC(=O)CNC(=O)[C@H](CC(C)C)NC(=O)[C@H](CC(C)C)NC3=O)C(=O)N[C@@H]([C@@H](C)O)C(=O)N2)NC1=O (cyclo(CGETCLLGKCYTPGCTCGKRVLCYKNGKPI); disulfide 1-15, 5-17) | – | 1.7 | 2.8 | 4.4 | 0.93 | – | – | – | – | – | –
CC[C@H](C)[C@@H]1NC(=O)[C@H](Cc2ccc(O)cc2)NC(=O)[C@H](CO)NC(=O)C(N)C(=O)[C@H](CC(N)=O)NC(=O)[C@H](CCCCN)NC(=O)[C@H](CCCCN)NC(=O)[C@@H]2CSSC[C@@H]3NC(=O)[C@H](CCCCN)NC(=O)CNC(=O)[C@H](CCC(N)=O)NC(=O)[C@H](C(C)C)NC(=O)[C@@H]4CSSC[C@H](NC(=O)[C@H]([C@@H](C)O)NC(=O)[C@H](CSSC[C@H](NC1=O)C(=O)NCC(=O)N[C@@H](CCC(=O)O)C(=O)N[C@@H]([C@@H](C)O)C(=O)N4)NC(=O)CNC(=O)[C@@H]1CCCN1C(=O)[C@H]([C@@H](C)O)NC(=O)[C@H](Cc1ccc(O)cc1)NC3=O)C(=O)N[C@@H](CO)C(=O)N[C@@H](Cc1c[nH]c3ccccc13)C(=O)N1CCC[C@H]1C(=O)N[C@@H]([C@@H](C)CC)C(=O)N2 (stereo partly drawn) | > 10 | 2.1 | 1.6 | 0.95 | 1.3 | – | – | 5.9 | – | – | –
CC[C@H](C)[C@@H]1NC(=O)[C@@H]2CCCN2C(=O)[C@H](CC(C)C)NC(=O)CNC(=O)[C@H](CC(N)=O)NC(=O)[C@H](CCCCN)NC(=O)[C@H](Cc2ccc(O)cc2)NC(=O)[C@@H]2CSSC[C@@H]3NC(=O)[C@H](CCCCN)NC(=O)CNC(=O)[C@H](Cc4ccccc4)NC(=O)[C@H](C(C)C)NC(=O)[C@@H]4CSSC[C@H](NC(=O)[C@H](CO)NC(=O)[C@H](CSSC[C@H](NC1=O)C(=O)NCC(=O)N[C@@H](CCC(=O)O)C(=O)N[C@@H]([C@@H](C)O)C(=O)N4)NC(=O)CNC(=O)[C@@H]1CCCN1C(=O)[C@H]([C@@H](C)O)NC(=O)[C@H](CC(N)=O)NC3=O)C(=O)N[C@@H](CCCNC(=N)N)C(=O)N[C@@H](CCCNC(=N)N)C(=O)N1CCC[C@H]1C(=O)N[C@@H]([C@@H](C)CC)C(=O)N2 (cyclo(CGETCVFGKCNTPGCSCRRPICYKNGLPI); disulfide 1-15, 5-17, 10-22) | > 10 | > 3 | > 3 | > 10 | > 3 | – | – | > 10 | – | – | –
